Screens (PubChem)
Only some compounds are listed: those with a hit (about 4.7% of all), similar ones and a draw of the others.
SKN-1 inh: suppressors of acrylamide-induced Pgst-4::GFP reporter in worms, primary screen, SKN-1 inhibitor project, whole organism, uHTS, GFP/RFP fluorescence ratio, strain VP596 | C. elegans VP596 Pgst-4::GFP/RFP ratio, 24 h | inhibition, % at 21.8 µM | hit rate 0.49% among 360,000;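 active = interference check ratio from 0.5 to 1.5 plus GFP to RFP signal ratio inhibition reaching or exceeding a fixed threshold, cut at about 30% in these data, passing the limit was not always enough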
NR3A LBD binder: binders of NR3A ligand-binding domain, primary screen, biophysical, differential scanning fluorimetry, uHTS; Tm shift relative to glycine control, % at 25 µM; Glutamate receptor ionotropic, NMDA 3A (GRIN3A) ligand-binding domain; hit rate 2.5% among 340,000; NR3A LBD differential scanning fluorimetry, Tm shift; 0% = protein alone, 100% = glycine-bound protein;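 active = melting temperature shift of at least 10% of the positive control shift, at one fixed dose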
MPTP inh: mitochondrial permeability transition pore inhibitors, primary screen, biochemical, isolated mouse mitochondria, absorbance; inhibition, % at 10 µM; hit rate 1.4% among 360,000; Ca2+ swelling absorbance, 30 min;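 active = inhibition of 50% or more, scaled per plate between neutral and stimulator controls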;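 also: 0% = DMSO wells given calcium and 100% = 1 mM EGTA wells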
ADAM10 inh: human ADAM10 inhibitors, primary screen, biochemical, QFRET, HTS; recombinant ADAM10, EDANS/DABCYL FRET peptide cleavage, 3 h; inhibition, % at 7 µM; hit rate 0.62% among 370,000; AID 720582, 2013;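 active = inhibition above a per-campaign cutoff equal to the mean of compounds falling between control-based bounds plus 3 SD, cut at about 20% in these data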;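 also: 0% = DMSO wells while the 100% control is not disclosed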
Target sequence (O14672 214-748 limits assumed): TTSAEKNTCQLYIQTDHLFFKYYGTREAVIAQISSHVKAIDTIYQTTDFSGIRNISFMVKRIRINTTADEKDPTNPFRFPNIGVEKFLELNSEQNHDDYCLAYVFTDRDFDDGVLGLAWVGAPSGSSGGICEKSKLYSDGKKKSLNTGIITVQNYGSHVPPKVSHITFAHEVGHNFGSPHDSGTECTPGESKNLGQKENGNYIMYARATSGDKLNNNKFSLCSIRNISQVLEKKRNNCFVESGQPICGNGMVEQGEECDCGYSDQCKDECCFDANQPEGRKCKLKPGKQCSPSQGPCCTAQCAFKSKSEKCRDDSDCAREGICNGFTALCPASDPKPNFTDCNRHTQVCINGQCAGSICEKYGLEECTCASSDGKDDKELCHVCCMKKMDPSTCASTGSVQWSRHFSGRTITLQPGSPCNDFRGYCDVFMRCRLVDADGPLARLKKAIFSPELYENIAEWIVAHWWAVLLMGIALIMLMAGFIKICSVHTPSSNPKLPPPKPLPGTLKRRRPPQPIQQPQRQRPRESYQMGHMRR
ADAM17 inh: ADAM17 inhibitors, primary screen, biochemical, QFRET; Disintegrin and metalloproteinase domain-containing protein 17 (Homo sapiens), P78536; hit rate 0.83% among 370,000; inhibition, % at 6.95 µM; recombinant ADAM17, EDANS/DABCYL FRET peptide cleavage; AID 720648, 2013;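 active = inhibition above the mean of compounds lying between control limits plus 3 SD, set per campaign, cut at about 8.5% in these data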;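 also: 0% = DMSO-only wells as the low control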
MT1-MMP act inh: blockers of MT1-MMP proenzyme processing, primary screen, HT1080 RFP-PRO-GFP cells, GFP/RFP fluorescence. Matrix metalloproteinase-14 (Homo sapiens), P50281. GFP/RFP ratio fluorescence, overnight; percent of plate control window, DMSO zero. GFP/RFP ratio change, % at 20 µM. hit rate 0.061% among 360,000. AID 651647, 2012;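 active = GFP/RFP ratio change of at least 30% with cell ATP level not reduced by more than half and red fluorescence within 50% of control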
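Material – HT1080 RFP-PRO-GFP cells · Control set – DMSO wells and RFP-L50D-GFP cells · Incubation – overnight cell settling, then overnight compound exposure, 37 °C, 5% CO2 · Compound dosing – single-point 20 µM compound, 1% DMSO · Read-out – GFP/RFP fluorescence ratio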
Starred values were filed as active, the others as inactive; i = inactive; / = no result given.

SMILES | SKN-1 inh | NR3A LBD binder | MPTP inh | ADAM10 inh | ADAM17 inh | MT1-MMP act inh
Cc1ccc(C(=O)/C=C/c2c[nH]c3ccccc23)cc1 | 18 | 28* | 7 | -21 | -10 | 2
COc1ccc(NC(=S)NC(C)Cc2cccs2)cc1 (centres undefined) | -27 | -1 | 3 | -5 | -4 | -3
O=C(CN(Cc1ccccc1)S(=O)(=O)c1ccccc1)N/N=C/c1ccc([N+](=O)[O-])cc1 | 0 | 10* | 6 | 11 | 7 | 1
CS(=O)(=O)N1CCc2cc(C(=O)Nc3ccc(Cl)cc3)ccc21 | -1 | 0 | 1 | -2 | 3 | 3
O=C(O)c1ccc2ccc3ccccc3c2c1 | 41* | 2 | 3 | 5 | -1 | -1
O=C(COC(=O)C1CCC1)Nc1ccc(Cl)cn1 | -4 | 0 | 0 | -17 | -3 | 0
CC(=O)N(/N=C1\Sc2ccccc2C1=O)c1ccc(C)cc1C | 43* | 1 | 1 | 1 | -1 | 15
O=C(CSc1nc2ccccc2c(=O)n1-c1ccc(F)c(Cl)c1)Nc1ccc2c(c1)CCC2 | 4 | / | 1 | -9 | -3 | 2
CCSc1nnc(NC(=O)CSc2ncccn2)s1 | -5 | 2 | -2 | 2 | -7 | 4
CCCCCn1c(NCc2ccco2)nc2ccccc21 | 5 | -4 | 0 | -13 | -3 | 3
O=c1[nH]ncn2cccc12 | 46* | 0 | -1 | 3 | -3 | -4
O=C(CSc1nnc(CN2CCOCC2)n1-c1ccccc1)N1CCc2ccccc21 | 8 | -1 | 1 | 3 | 1 | 5
O=C(Nc1ccc2oc(=O)ccc2c1)c1ccc(-c2ccccc2[N+](=O)[O-])o1 | -1 | 30* | 6 | -7 | -3 | -1
Cc1cccc(NCC(=O)N/N=C\c2cccn2C)c1 | -9 | 0 | 3 | 13 | 0 | 4
Cc1ccccc1N=Nc1c(O)[nH]c2ccccc12 | 19 | 3 | 4 | 2 | 2 | -9
CN(C)c1ccc(C(=O)NCc2ccc3c(c2)CCO3)cc1 | 13 | 10* | 0 | -8 | -4 | 0
O=C(Cn1c(C(F)(F)F)nc2ccccc21)c1ccc(F)cc1 | 35* | 1 | -3 | -3 | -4 | 1
Cc1ccccc1C(=O)Nc1cccc(NC(=O)c2ncn[nH]2)c1 | -4 | -4 | 1 | -11 | 1 | 0
ClCc1csc(-c2ccc(Cl)cc2)n1 | 14 | 13* | 0 | 5 | -3 | -6
CCOCCn1ccc2c(OCC(=O)Nc3ccc(OC)cc3OC)cccc2c1=O | -4 | 5 | 0 | -12 | 1 | 8
CCOC(=O)Cc1c(Sc2ccccc2)c2ccccc2n1C | 17 | 12* | -11 | 9 | 4 | -4
COc1cc2c(cc1OC)C1=C(C#N)CN(CC(=O)O)CN1CC2 | 0 | 7 | 0 | -282 | -86 | -5
COC(=O)c1c(C)[nH]c(O)c1C=Nc1ccc(C#N)cc1 | 46* | -1 | 2 | -5 | -1 | -6
COc1ccc(C(=O)Nc2ccc(Nc3ccccc3)cc2)cc1Br | 1 | 24* | 4 | 8 | 1 | 9
C[C@@]1([C@@H](NC(=O)c2cccs2)c2ccc(-c3ccccc3)cc2)C[C@H]1C1CCCCC1 | 8 | -2 | 0 | 5 | -3 | -18
SMILES | SKN-1 inh | NR3A LBD binder | MPTP inh | ADAM10 inh | ADAM17 inh | MT1-MMP act inh
O=[N+]([O-])c1ccc(S(=O)(=O)Nc2nc(-c3ccccc3)cs2)cc1 | 14 | 0 | 24 | 5 | 1 | 10
COc1ccc(-c2nc3ccccn3c2CN2CCN(c3ccccc3F)CC2)cc1 | -5 | -3 | 4 | -24 | -9 | 0
Cc1ccc(-c2nnn(CC(=O)NCC3COCCO3)n2)o1 (centres undefined) | 42* | 0 | -1 | -1 | -1 | -11
O=C(Nc1cccc(-c2cn3cccnc3n2)c1)Nc1ccccc1F | -16 | 12* | 0 | -133 | -50 | /
O=C(Nc1ccc(C(=O)O)cc1)/C(=C\c1ccc2c(c1)OCO2)NC(=O)c1ccccc1 | -7 | -1 | 1 | -9 | -1 | /
O=C(c1cccs1)n1cc(C(=S)N2CCOCC2)c2ccccc21 | 1 | 4 | 4 | -1 | 2 | 1
O=C(N/N=C/c1cccc([N+](=O)[O-])c1)c1ccc(Br)cc1 | 0 | 0 | 0 | -7 | -5 | 3
COc1cccc(C(=O)N2CCSC2=S)c1 | -5 | 2 | 0 | 0 | -4 | 6
Nc1nc(-c2ccc(Oc3ccccc3)cc2)cs1 | 44* | -6 | -2 | 12 | 4 | 1
COc1cc(CNC(C)c2ccccc2)cc(Br)c1OCc1ccc(F)cc1 (centres undefined) | 66* | -1 | 12 | 5 | 0 | -7
COc1ccc(CC(=O)NCc2ccc3c(c2)cc(C)n3C)cc1 | 50* | 0 | -1 | -3 | -2 | /
COC(=O)c1ccc(=O)n(Cc2ccco2)c1 | 38* | -2 | -4 | -59 | -26 | 2
CN(C(=O)c1ccc(Cl)c(S(=O)(=O)N2CCOCC2)c1)c1ccccc1C(=O)O | 9 | -1 | 2 | 9 | 0 | 1
COc1cc(/C=C/c2ccc3cccc(O)c3n2)cc(OC)c1OC | -6 | / | 0 | -12 | -2 | 22
CC(C)CCNC(=O)CNC(=S)N(Cc1ccccc1)Cc1cccnc1 | 1 | -2 | 0 | -1 | -2 | -8
O=C(CCN1C(=O)/C(=C/c2ccc(F)cc2)SC1=S)NCCc1ccc(O)cc1 | 5 | 16* | 7 | -1 | 2 | 5
CSc1ccc(/C=N/NC(=O)c2cccs2)cc1 | 0 | 13* | 2 | -18 | -4 | 4
COc1ccc(C(=O)Nc2ccccc2C(N)=O)cc1 | 11 | 5 | -1 | -2 | -3 | 9
CCOc1cccc(C(=O)NC(=S)Nc2ccccc2)c1 | 0 | 2 | 0 | 17 | 1 | 3
O=C(Nc1ccnn1C1CCN(Cc2ccc(CO)o2)CC1)c1ccccc1Cl | -1 | -1 | 0 | -14 | -6 | 1
COc1ccc(C(=O)Nn2c(C)nc3ccccc3c2=O)cc1Br | 4 | 1 | 1 | 5 | -2 | 3
